Results from article PMC2574552 (Molecular pharmacology, 2008).
Like-named read-outs stand apart in the source and are kept apart here.

Key:
[1] = biological target: human mGluR4 (Homo sapiens, UniProt Q14833); assay: human mGluR4/Gqi5/CHO calcium mobilization assay; type: cell-based; settings: for Fold shift hmGluR4/Gqi5: leftward shift of glutamate concentration-response curve at 30 μM PAM
[2] = biological target: rat mGluR4 (Rattus norvegicus, UniProt P31423); assay: rat mGluR4/GIRK thallium flux assay; type: cell-based; settings: for Fold shift rmGluR4/GIRK: leftward shift of glutamate concentration-response curve at 30 μM PAM; for % Max rmGluR4/GIRK: maximal potentiated EC20 response vs response to maximal glutamate alone
Chain of rat mGluR4 (P31423 33-912): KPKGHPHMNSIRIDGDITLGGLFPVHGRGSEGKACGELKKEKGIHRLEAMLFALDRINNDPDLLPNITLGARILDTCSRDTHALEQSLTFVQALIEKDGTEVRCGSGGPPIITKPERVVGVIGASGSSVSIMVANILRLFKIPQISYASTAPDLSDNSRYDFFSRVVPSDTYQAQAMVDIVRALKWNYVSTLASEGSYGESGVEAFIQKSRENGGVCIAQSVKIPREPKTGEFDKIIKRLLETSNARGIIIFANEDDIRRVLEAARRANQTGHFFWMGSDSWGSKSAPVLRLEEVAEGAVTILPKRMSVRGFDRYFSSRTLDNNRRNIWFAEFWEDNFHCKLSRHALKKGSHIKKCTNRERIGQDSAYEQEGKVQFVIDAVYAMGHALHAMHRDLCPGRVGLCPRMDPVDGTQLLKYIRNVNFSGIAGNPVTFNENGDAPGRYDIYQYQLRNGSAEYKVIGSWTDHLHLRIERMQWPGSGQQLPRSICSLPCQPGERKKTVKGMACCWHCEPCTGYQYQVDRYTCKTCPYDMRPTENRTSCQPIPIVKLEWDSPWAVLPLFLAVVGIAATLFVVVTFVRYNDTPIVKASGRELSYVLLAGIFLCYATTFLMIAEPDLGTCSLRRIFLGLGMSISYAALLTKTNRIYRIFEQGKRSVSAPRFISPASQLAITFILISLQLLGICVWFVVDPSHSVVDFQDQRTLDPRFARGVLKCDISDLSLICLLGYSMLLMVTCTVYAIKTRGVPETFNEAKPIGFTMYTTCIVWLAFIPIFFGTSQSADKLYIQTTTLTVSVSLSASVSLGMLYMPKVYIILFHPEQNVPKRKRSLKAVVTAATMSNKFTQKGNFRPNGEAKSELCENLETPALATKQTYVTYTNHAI

[3] = test system: NMDA receptor; type: cell-based, rat; settings: n = 5
[4] = test system: 67 different targets including GPCRs, ion channels, and transporters; assay: MDS-Pharma radioligand binding panel; settings: MDS-Pharma Services; Supplemental Table 2
[5] = solubility in dosing vehicle; type: physicochemical
[6] = test system: reserpine-induced akinesia; assay: reversal of reserpine-induced akinesia; type: in vivo; settings: rat, icv, reserpine 5 mg/kg s.c., 2 h pretreatment
[7] = test system: haloperidol-induced catalepsy; assay: reversal of haloperidol-induced catalepsy; type: in vivo; settings: rat, icv
How it was run: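 Male Sprague-Dawley rats (225−255 g) carried third-ventricle cannulae. They received haloperidol 1.5 mg/kg i.p. in 0.2% lactic acid. At 2 h, cataleptic rats (staying on the bar 45−60 s; forepaw-removal latency timed) got icv either L-AP4 (100−1000 nmol/10 μl, artificial CSF), test compound (31 or 93 nmol/10 μl, aqueous vehicle pH 7.4) or vehicle. Rats were retested at 15, 30 and 60 min; 6 rats/group; Dunnett's test versus vehicle.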

[8] = biological target: rat mGluR8 (Rattus norvegicus, UniProt P70579); assay: rat mGluR8/GIRK thallium flux assay; type: cell-based; settings: 30 μM; glutamate EC20
How it was run: (§1)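 GIRK-coexpressing cells were plated at 15,000/well on poly-D-lysine and grown overnight at 37°C, 5% CO2. They were loaded with 1.7 μM BTC-AM for 1 h at room temperature, then buffer was exchanged. […] Fluorescence was read at 470/540 nm, at 1 Hz for 2 min after agonist. Normalised to no-compound response; mean ± S.E.M.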

[9] = biological target: rat mGluR5 (Rattus norvegicus, UniProt P31424); assay: rat mGluR5/HEK calcium fluorescence counterscreen; type: cell-based; settings: 30 μM; glutamate EC20
Chain of rat mGluR5 (P31424 21-1203): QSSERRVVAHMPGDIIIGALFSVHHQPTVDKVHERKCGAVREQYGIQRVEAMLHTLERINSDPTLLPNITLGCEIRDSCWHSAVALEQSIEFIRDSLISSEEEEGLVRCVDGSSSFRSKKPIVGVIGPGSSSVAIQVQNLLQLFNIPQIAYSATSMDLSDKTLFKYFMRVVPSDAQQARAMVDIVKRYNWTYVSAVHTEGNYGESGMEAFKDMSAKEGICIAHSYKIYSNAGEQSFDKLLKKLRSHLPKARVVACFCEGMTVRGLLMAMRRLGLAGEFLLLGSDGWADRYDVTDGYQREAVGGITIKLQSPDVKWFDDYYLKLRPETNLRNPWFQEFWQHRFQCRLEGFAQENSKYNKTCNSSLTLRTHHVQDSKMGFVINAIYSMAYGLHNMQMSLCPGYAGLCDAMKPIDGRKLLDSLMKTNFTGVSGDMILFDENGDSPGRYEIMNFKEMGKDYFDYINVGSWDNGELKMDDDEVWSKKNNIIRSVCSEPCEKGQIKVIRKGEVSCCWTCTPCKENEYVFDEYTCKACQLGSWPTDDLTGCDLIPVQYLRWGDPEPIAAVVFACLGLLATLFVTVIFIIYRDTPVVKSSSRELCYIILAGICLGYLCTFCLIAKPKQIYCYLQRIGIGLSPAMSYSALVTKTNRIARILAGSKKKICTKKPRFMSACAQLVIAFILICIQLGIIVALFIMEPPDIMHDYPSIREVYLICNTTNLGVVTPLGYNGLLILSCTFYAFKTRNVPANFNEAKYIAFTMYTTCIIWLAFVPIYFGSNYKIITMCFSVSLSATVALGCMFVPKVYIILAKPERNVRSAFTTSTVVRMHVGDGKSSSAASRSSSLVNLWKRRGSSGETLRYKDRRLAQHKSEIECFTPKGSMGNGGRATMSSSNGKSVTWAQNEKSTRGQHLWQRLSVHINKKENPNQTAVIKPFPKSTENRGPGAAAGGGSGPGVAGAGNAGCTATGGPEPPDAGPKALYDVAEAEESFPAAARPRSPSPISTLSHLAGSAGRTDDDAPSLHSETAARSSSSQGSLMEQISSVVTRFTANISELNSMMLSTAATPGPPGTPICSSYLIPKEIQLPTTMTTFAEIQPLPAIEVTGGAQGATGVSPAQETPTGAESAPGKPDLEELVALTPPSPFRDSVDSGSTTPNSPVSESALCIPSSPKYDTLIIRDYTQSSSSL
How it was run: (§2)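 Cells were plated on poly-D-lysine plates in DMEM with 10% dialysed FBS, 20 mM HEPES and 1 mM pyruvate: mGluR1/BHK at 15,000 cells/well, mGluR5/HEK at 20,000 cells/well. They were loaded with 1 μM Fluo-4 AM for 45 min at 37°C in HBSS with 20 mM HEPES and 2.5 mM probenecid. […] Peak fluorescence was taken against control and normalised to no-compound response.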

[10] = biological target: rat mGluR7 (Rattus norvegicus, UniProt P35400); assay: rat mGluR7/GIRK thallium flux assay; type: cell-based; settings: 30 μM; L-AP4 EC20
Chain of rat mGluR7 (P35400 35-915): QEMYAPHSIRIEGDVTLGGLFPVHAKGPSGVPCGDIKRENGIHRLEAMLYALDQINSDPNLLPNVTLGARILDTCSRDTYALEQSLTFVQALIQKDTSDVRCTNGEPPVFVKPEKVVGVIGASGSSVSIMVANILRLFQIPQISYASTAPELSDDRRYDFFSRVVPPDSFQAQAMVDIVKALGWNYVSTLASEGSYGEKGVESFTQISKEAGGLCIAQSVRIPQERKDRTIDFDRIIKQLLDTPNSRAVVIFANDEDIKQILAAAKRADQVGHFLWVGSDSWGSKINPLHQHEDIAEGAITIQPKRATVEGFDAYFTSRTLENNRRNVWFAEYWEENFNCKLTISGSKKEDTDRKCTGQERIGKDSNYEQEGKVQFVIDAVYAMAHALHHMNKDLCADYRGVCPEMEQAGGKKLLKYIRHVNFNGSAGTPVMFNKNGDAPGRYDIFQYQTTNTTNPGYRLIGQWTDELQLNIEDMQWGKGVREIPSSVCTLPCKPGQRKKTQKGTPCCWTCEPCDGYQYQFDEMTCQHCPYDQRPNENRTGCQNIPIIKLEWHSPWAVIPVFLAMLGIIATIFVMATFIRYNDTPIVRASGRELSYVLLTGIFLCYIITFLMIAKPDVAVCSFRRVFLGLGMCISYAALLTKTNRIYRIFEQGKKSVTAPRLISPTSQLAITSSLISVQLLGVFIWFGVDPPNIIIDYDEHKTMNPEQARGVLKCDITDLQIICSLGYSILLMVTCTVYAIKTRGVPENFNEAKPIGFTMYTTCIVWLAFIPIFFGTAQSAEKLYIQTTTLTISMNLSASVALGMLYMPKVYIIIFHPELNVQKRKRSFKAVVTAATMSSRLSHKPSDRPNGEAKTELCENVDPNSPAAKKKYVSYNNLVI
How it was run: as §1

[11] = biological target: rat mGluR1 (Rattus norvegicus, UniProt P23385); assay: rat mGluR1/BHK calcium fluorescence counterscreen; type: cell-based; settings: 30 μM; glutamate EC20
How it was run: as §2

[12] = biological target: human mGluR2 (Homo sapiens, UniProt Q14416); assay: human mGluR2 GTPγS binding assay; type: biochemical; settings: 30 μM; glutamate EC20
Chain of human mGluR2 (Q14416 19-872): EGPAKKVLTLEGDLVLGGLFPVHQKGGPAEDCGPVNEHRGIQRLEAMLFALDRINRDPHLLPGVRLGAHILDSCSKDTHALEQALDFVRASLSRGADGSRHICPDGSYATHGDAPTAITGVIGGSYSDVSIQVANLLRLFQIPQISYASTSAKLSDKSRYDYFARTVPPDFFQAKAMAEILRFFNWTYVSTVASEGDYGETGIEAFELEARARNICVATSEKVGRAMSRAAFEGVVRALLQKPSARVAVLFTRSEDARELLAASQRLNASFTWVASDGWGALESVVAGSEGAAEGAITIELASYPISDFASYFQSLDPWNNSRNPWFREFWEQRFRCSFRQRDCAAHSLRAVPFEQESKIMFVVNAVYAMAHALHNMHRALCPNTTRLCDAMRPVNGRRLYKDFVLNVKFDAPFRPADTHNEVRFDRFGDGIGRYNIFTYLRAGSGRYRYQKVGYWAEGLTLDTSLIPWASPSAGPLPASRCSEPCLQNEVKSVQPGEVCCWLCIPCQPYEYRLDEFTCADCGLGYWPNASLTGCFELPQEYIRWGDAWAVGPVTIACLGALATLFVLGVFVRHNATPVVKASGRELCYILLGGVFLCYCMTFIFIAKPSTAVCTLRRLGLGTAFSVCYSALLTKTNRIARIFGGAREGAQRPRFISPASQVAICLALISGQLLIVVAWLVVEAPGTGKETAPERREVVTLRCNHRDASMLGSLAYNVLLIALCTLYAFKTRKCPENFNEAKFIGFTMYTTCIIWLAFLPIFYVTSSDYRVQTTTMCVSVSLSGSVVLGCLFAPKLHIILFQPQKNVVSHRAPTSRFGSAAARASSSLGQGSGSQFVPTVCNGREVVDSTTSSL
How it was run: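 Nonspecific binding: 10 μM unlabelled GTPγS. Mixes shaken 60 min at room temperature, filtered, washed three times and counted by scintillation. Normalised to no-compound response; mean ± S.E.M.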

[13] = test system: mGluR4; settings: read-out: potency at mGluR4 in vitro; ref Marino et al., 2003; cited from earlier work

Chain of human mGluR4 (Q14833 33-912): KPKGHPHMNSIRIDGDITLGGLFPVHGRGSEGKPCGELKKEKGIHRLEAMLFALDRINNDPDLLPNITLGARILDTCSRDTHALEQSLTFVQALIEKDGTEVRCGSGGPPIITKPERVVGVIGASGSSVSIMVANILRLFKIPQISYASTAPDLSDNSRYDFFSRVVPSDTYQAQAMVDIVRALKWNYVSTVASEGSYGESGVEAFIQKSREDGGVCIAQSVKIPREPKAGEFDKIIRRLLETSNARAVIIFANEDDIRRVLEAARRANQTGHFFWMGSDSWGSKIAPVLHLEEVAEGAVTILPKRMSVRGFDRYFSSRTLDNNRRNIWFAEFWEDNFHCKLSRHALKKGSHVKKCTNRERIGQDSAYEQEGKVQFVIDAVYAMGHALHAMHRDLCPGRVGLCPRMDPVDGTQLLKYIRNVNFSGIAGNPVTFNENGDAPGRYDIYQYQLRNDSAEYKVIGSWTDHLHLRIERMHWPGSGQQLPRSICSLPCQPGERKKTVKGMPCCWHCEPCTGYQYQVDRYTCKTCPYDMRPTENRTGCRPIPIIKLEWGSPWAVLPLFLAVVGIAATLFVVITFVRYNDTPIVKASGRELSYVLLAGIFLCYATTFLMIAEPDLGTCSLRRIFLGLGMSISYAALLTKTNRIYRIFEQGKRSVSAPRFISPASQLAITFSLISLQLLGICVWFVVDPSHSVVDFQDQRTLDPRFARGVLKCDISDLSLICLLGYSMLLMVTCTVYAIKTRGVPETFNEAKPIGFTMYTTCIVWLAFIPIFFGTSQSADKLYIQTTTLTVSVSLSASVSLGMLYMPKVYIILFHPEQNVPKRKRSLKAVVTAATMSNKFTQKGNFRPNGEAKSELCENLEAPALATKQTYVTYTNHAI

O=C(O)[C@@H]1CCCC[C@H]1C(=O)Nc1cc(Cl)cc(Cl)c1 (racemic) [VU0155040, (±)-trans-2-(3,5-Dichlorophenylcarbamoyl)cyclohexanecarboxylic acid]
Fold shift hmGluR4/Gqi5 [1]: 3.0±0.3 fold
Fold shift rmGluR4/GIRK [2]: 2.5±0.5 fold

O=C(Nc1cc(Cl)cc(Cl)c1)[C@H]1CCCC[C@H]1C(=O)O (racemic) [VU0155041, (±)-cis-2-(3,5-Dicholorphenylcarbamoyl)cyclohexanecarboxylic acid]
Fold shift hmGluR4/Gqi5 [1]: 6.4±0.7 fold
amplitude of NMDA receptor currents ([3]; 10 μM, p > 0.3): 106.3 ± 5.8 % of control
effect on radioligand binding at 67 targets [4]: no effect on binding at any target examined
solubility in vehicle [5]: soluble in an aqueous vehicle
Fold shift rmGluR4/GIRK [2]: 4.7±0.4 fold
EC50 ([2]; read-out: potency at rat mGluR4 (GIRK assay), potentiation of EC20 glutamate): 693 ± 140 nM
reversal of reserpine-induced akinesia ([6]; 316 nmol): significant reversal of akinesia
haloperidol-induced catalepsy ([7]; doses of 31 and 92 nmol, effects still present 30 min after infusion): significantly decrease

O=C(O)C1CCCCC1C(=O)Nc1cc(Cl)cc(Cl)c1 [(1R, 2S)]
potency and efficacy of single cis-enantiomers ([1]; mGluR4, assay not specified, data not shown): equal potency and efficacy

O=C(O)C1CCCCC1C(=O)Nc1cc(Cl)cc(Cl)c1 (centres unmarked) [Compound 2h, 2-(3,5-Dichlorophenylcarbamoyl)cyclohexanecarboxylic acid]
EC50 [1]: 750 ± 200 nM
response to compound alone in calcium assay ([1]; 10 μM, absence of glutamate, trace from original HTS): small calcium response
Fold shift hmGluR4/Gqi5 [1]: 6.5±1.0 fold
improved potency compared to PHCCC ([1]; mGluR4 PAM potency relative to PHCCC): approximately 8 fold
% Max hmGluR4/Gqi5 ([1]; maximal potentiated EC20 response vs response to maximal glutamate alone): 120.0±6.7%
potentiation of EC20 agonist response, mGluR8 [8]: did not potentiate
potentiation of EC20 agonist response, mGluR5 [9]: did not potentiate
potentiation of EC20 agonist response, mGluR7 [10]: did not potentiate
EC50 [2]: 560 ± 100 nM
Fold shift rmGluR4/GIRK [2]: 7.7±0.6 fold
% Max rmGluR4/GIRK [2]: 107.6±6.3%
potentiation of EC20 agonist response, mGluR1 [11]: did not potentiate
potentiation of EC20 agonist response, mGluR2 [12]: did not potentiate

N[C@@H](CCP(=O)(O)O)C(=O)O [L-AP4, L-(+)-2-amino-4-phosphonobutryic acid, reference compound]
reversal of reserpine-induced akinesia ([6]; 300 and 1000 nmol): significant reversals of akinesia
haloperidol-induced catalepsy ([7]; 100−1000 nmol, dose-dependent, haloperidol 1.5 mg/kg i.p.): significantly decreased

C[C@@H](CN1CCC(Cc2ccccc2)CC1)[C@@H](O)c1ccc(O)cc1 [Ro25−6981, (αR,βS)-α-(4-hydroxyphenyl)-β-methyl-4-(phenylmethyl)-1-piperidinepropanol, reference compound]
peak amplitude of NMDAR currents ([3]; 1 μM, p < 0.003): 53.1 ± 8.5 % of control

N[C@@H](CCC(=O)O)C(=O)O [glutamate, L-glutamate, reference compound]
EC50 [2]: 9200 ± 1200 nM

N-Phenyl-7-(hydroxyimino)cyclopropa[b]chromen-1a-carboxamide [PHCCC, reference compound]
EC50 [13]: ~4 µM
solubility in vehicle ([5]; vehicle for icv administration): only soluble in vehicles containing high concentrations of DMSO or other relatively toxic vehicles
maximal agonist response, percent of the maximal glutamate response ([2]; compound alone, no glutamate, observed at 30 μM): −2.3±2.0%
% Max rmGluR4/GIRK [2]: 120.3±4.4%
